Results reported in article PMC5731780 (Structure (London, England : 1993), 2017).
Where “and” joins values, the source holds several entries; their conditions need not be identical. Equal values may be shown once.

What was measured:
Ub [1] = molecular target: T1, Ub (Homo sapiens, UniProt P0CG48); test: NMR titration of 15N-labeled Ub; type: binding
Ubp6 = test: Gel-based assay of K48-Ub2 disassembly by Ubp6; type: biochemical, yeast
Ub [2] = molecular target: T1, Ub; test: ubiB fluorescence anisotropy titration with Ub; type: binding; conditions: read-out: Kd, Ub (fluorescence anisotropy)
Procedure, shortened: (§1)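 Fluorescence anisotropy was measured at 21°C in PBS pH 7.4. ubiB was held at 1 μM for Ub2 titrations and 10 μM for Ub, while Ub or Ub2 was varied. Readings were taken in T-configuration, excitation 386 nm, emission 485 nm. Anisotropy change was fitted to a single-site binding model for Kd.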

K11-Ub2 = K11-Ub2 (Homo sapiens, UniProt P0CG48); test: ubiB fluorescence anisotropy titration with K11-Ub2; type: binding; conditions: read-out: Kd, K11-Ub2 (fluorescence anisotropy)
Procedure, shortened: as §1

K63-Ub2 = test: ubiB fluorescence anisotropy titration with K63-Ub2; type: binding, human; conditions: read-out: Kd, K63-Ub2 (fluorescence anisotropy)
Procedure, shortened: as §1

K48-Ub2 [3] = molecular target: T2, K48-Ub2 (Homo sapiens, UniProt P0CG48); test: 15N T1 relaxation of K48-Ub2 with ubistatin; type: binding; conditions: mean (SD)
Procedure, shortened: (§2)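 15N T1 longitudinal relaxation measured with standard pulse sequences at 23°, 600 and 800 MHz with cryoprobes. 15N-labeled human Ub or K48-linked Ub2 was free or mixed with ubistatin in 20 mM phosphate buffer pH 6.8 with 0.02% (w/v) NaN3 and 5% D2O. Values are means with standard deviations averaged over residues in structured regions.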

Ub^72 [4] = molecular target: T3, Ub^72 (Homo sapiens, UniProt P0CG48); test: 15N T1 relaxation of Ub^72 with ubistatin; type: binding; conditions: mean (SD)
Procedure, shortened: (§3)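 Human Ub and its point mutants were expressed from pET3a and made by PCR mutagenesis. Samples were in 20 mM phosphate buffer (pH 6.8) with 0.02% (w/v) NaN3 and 5% D2O. 15N T1 was measured at 23° on 600 and 800 MHz spectrometers with cryoprobes, using standard pulse sequences.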

Ub^72 [5] = molecular target: T3, Ub^72; test: NMR titration of 15N-labeled Ub^72; type: binding
Procedure, shortened: (§4)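 Unlabeled ubistatin was added in increasing amounts to 15N-labeled Ub variant in 20 mM phosphate (pH 6.8), 0.02% NaN3, 5% D2O at 23°. Binding was followed in 1H-15N HSQC or SOFAST-HMQC spectra. Signal shifts were quantified as CSPs and fitted against bound fraction to give Kd.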

CFTR ubiquitination = test: In vitro CFTR ubiquitination assay; type: biochemical, yeast
AMSH = test: Gel-based assay of K63-Ub2 disassembly by AMSH; type: biochemical; conditions: stoichiometric ubiB
Ub^R74A [6] = molecular target: T4, Ub^R74A (Homo sapiens, UniProt P0CG48, R74A); test: NMR titration of 15N-labeled Ub^R74A; type: binding
Procedure, shortened: as §4

HeLa and RCC4 cells = test: ubiB internalization in live cells by fluorescence microscopy; type: cell-based, human; conditions: 10 μM ubiB, 6 hrs
Procedure, shortened: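 HeLa and RCC4 cells were grown in DMEM/10% FBS on glass-bottom dishes, exposed to 10 μM ubiB for 6 hrs, and washed three times in PBS. Plasma membrane was stained with Texas Red wheat germ agglutinin (1:500, 15 min). Live cells were imaged by confocal Z-stacks (63× oil), with 405 nm excitation for ubiB and 555 nm for the membrane probe.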

Ub^R42E = Ub^R42E (Homo sapiens, UniProt P0CG48, R42E); test: NMR titration of 15N-labeled Ub^R42E; type: binding; conditions: read-out: Dissociation constant, Ub^R42E (NMR titration); Table 2
Procedure, shortened: (§5)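 Ub point mutants were made by PCR mutagenesis of human wild-type Ub in pET3a, with DpnI digestion and sequence verification. Increasing amounts of unlabeled ubistatin were titrated into 15N-labeled protein in 20 mM phosphate pH 6.8, 0.02% NaN3, 5% D2O, at 23°. Signal shifts and attenuations were tracked in 1H-15N HSQC or SOFAST-HMQC spectra, and spectral perturbations were quantified at each titration step.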

Ub^R74A [7] = molecular target: T4, Ub^R74A; test: 15N T1 relaxation of Ub^R74A with ubistatin; type: binding; conditions: mean (SD)
Procedure, shortened: as §3

Ub [8] = molecular target: T1, Ub; test: NMR competition assay against ubiquilin-1 UBA domain for Ub; type: binding; conditions: up to 3-fold molar excess
K48-Ub2 [9] = molecular target: T2, K48-Ub2; test: ubiB fluorescence anisotropy titration with K48-Ub2; type: binding; conditions: read-out: Kd, K48-Ub2 (fluorescence anisotropy)
Procedure, shortened: as §1

K48-Ub2 [10] = molecular target: T2, K48-Ub2; test: NMR competition assay against ubiquilin-1 UBA domain for K48-Ub2; type: binding
HeLa cells = test: Perturbation of the Ub landscape in cells; type: cell-based, human
Ub^R42E,R72E [11] = molecular target: T5, Ub^R42E,R72E (Homo sapiens, UniProt P0CG48, R42E/R72E); test: NMR titration of 15N-labeled Ub^R42E,R72E; type: binding
Procedure, shortened: as §5

Ub^R74E [12] = molecular target: T6, Ub^R74E (Homo sapiens, UniProt P0CG48, R74E); test: 15N T1 relaxation of Ub^R74E with ubistatin; type: binding; conditions: mean (SD)
Procedure, shortened: as §3

Ub [13] = molecular target: T1, Ub; test: SANS of Ub with ubiB; type: binding; conditions: equimolar ubiB
Ub [14] = molecular target: T1, Ub; test: 15N T1 relaxation of Ub with ubistatin; type: binding; conditions: mean (SD) over residues in structured regions
Procedure, shortened: as §2

yeast 26S proteasome = test: Gel-based assay of DUB activity of 26S proteasome; type: biochemical
Cezanne (OTUD7B) = test: Gel-based assay of K11-Ub2 disassembly by Cezanne; type: biochemical; conditions: stoichiometric ubiB
[15] = test system: Rpn11 in purified proteasome; test: Proteasome/Rpn11 inhibition assay; type: biochemical, human
Procedure, shortened: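 Human erythrocyte proteasome was used with Ub4pep substrate: His6, four head-to-tail Ub repeats and a 30-mer peptide whose cysteine carried Oregon Green 488. Compounds were screened at 10 μM. IC50 came from 0–100 μM series in quadruplicate.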

OTUB1 = test: Gel-based assay of K48-Ub2 disassembly by OTUB1; type: biochemical; conditions: stoichiometric ubiB
Ub^R42E,R72E [16] = molecular target: T5, Ub^R42E,R72E; test: 15N T1 relaxation of Ub^R42E,R72E with ubistatin; type: binding; conditions: mean (SD)
Procedure, shortened: as §3

Ub^R74E [17] = molecular target: T6, Ub^R74E; test: NMR titration of 15N-labeled Ub^R74E; type: binding
Procedure, shortened: as §4

K48-Ub2 [18] = molecular target: T2, K48-Ub2; test: SANS of K48-Ub2 with ubiB; type: binding; conditions: equimolar ubiB

O=S(=O)(O)c1cccc2cccc(Nc3ccccc3)c12 [ANS, 8-anilinonaphthalene-1-sulfonic acid, reference compound]
CSPs in Ub upon titration (Ub [1]): < 0.1 ppm

O=S(=O)(O)c1ccc2c(ccc3nn(-c4ccc(/C=C/c5ccc(-n6nc7ccc8cc(S(=O)(=O)O)ccc8c7n6)cc5S(=O)(=O)O)c(S(=O)(=O)O)c4)nc32)c1 [ubiB, Ubistatin B]
effect on disassembly of K48-Ub2 by Ubp6 (Ubp6): concentration-dependent effect
Kd (Ub [2]): 14 ± 1.6 µM
Kd (K11-Ub2): 1.83 ± 0.05 µM
Kd (K63-Ub2): 4.88 ± 0.22 µM
15N T1 of K48-Ub2 in the presence of ubistatin (K48-Ub2 [3]): 942 (66) ms
15N T1 of Ub^72 in the presence of ubistatin (Ub^72 [4]): 482 (28) ms
decrease in binding affinity, Ub^72 vs Ub (Ub^72 [5]): 6 fold
Kd (Ub^72 [5]; read-out: Dissociation constant, Ub^72 (NMR titration), Table 2): 73.1 µM
concentration required for complete inhibition of ubiquitination (CFTR ubiquitination): ≥ 100 µM
CFTR protein modified (ubiquitinated), DMSO control = 100% (CFTR ubiquitination; 100 μM compound, 26°C, 60 min): 18±2%
inhibition of ubiquitination (CFTR ubiquitination; at 1 μM ubiB): 5-10%
IC50 (CFTR ubiquitination; read-out: IC50, CFTR ubiquitination, titration of ubiB): ~10 µM and 10 µM
disassembly of K63-Ub2 by AMSH (AMSH): prevented
weakening of ubiB binding, Ub^R74A vs Ub (Ub^R74A [6]): 3.5 fold
Kd (Ub^R74A [6]; read-out: Dissociation constant, Ub^R74A (NMR titration), Table 2): 40.3 µM
toxicity judged by cell morphology (HeLa and RCC4 cells): not toxic
cell internalization (HeLa and RCC4 cells; no chemical permeabilization): distinct ubiB fluorescence at and within the boundaries of the fluorescently labeled plasma membrane
Kd (Ub^R42E): 396 µM
15N T1 of Ub^R74A in the presence of ubistatin (Ub^R74A [7]): 544 (26) ms
competition with UBA for binding to Ub (Ub [8]): outcompetes UBA for binding to Ub
Kd (K48-Ub2 [9]): 0.264 ± 0.023 µM
competition with UBA for binding to K48-Ub2 (K48-Ub2 [10]): outcompeted UBA for binding to K48-Ub2
Ub conjugates below 70 kDa (HeLa cells; 2 μM ubiB, 8 hrs): greatly diminished
Ub conjugates, RIPA lysis, Western blot (HeLa cells; 6 hrs ubiB treatment): increases the amount of Ub conjugates
binding to Ub^R42E,R72E (Ub^R42E,R72E [11]): only negligible CSPs
Kd (Ub^R42E,R72E [11]; read-out: Dissociation constant, Ub^R42E,R72E (NMR titration), Table 2): > 1000 µM
15N T1 of Ub^R74E in the presence of ubistatin (Ub^R74E [12]): 556 (28) ms
Kd (Ub [1]; read-out: Dissociation constant, Ub (NMR titration), Table 2): 11.3 µM
direct binding to 15N Ub by CSPs (Ub [1]; starting Ub 1 mM): produced CSPs in and around Ub's hydrophobic patch
Radius of gyration (Rg) of Ub + ubiB (Ub [13]): 17.4 (0.1) Å
15N T1 of Ub in the presence of ubistatin (Ub [14]): 660 ± 25 ms
disassembly of K11-Ub6+ by 26S proteasome (yeast 26S proteasome; 20 hr time course): only trace amounts of cleavage intermediates appeared
processing of Ubch5b-Ubn by 26S proteasome (yeast 26S proteasome; K11, K48, K63 linkage-specific antibodies): preserved all three linkage types
disassembly of K11-Ub2 by Cezanne (OTUD7B) (Cezanne (OTUD7B)): prevented
inhibition of deubiquitination ([15]; at 1 μM ubiB): ~50%
IC50 ([15]; read-out: IC50, DUB activity of Rpn11 in purified proteasome, deubiquitination): 1.1 µM and 1 µM
disassembly of K48-Ub2 by OTUB1 (OTUB1): prevented
15N T1 of Ub^R42E,R72E in the presence of ubistatin (Ub^R42E,R72E [16]): 493 (27) ms
weakening of ubiB binding, Ub^R74E vs Ub (Ub^R74E [17]): 6 fold
Kd (Ub^R74E [17]; read-out: Dissociation constant, Ub^R74E (NMR titration), Table 2): 67.6 µM
Radius of gyration (Rg) of K48-Ub2 + ubiB (K48-Ub2 [18]): 20.1 (0.1) Å
